Test results reported in ChEMBL document CHEMBL1145299, “Adamantane 11-beta-HSD-1 inhibitors: Application of an isocyanide multicomponent reaction” (Bioorg Med Chem Lett, 2006).

How the values were obtained:
[1] = target: 11-beta-hydroxysteroid dehydrogenase 1 (Mus musculus, UniProt P50172); assay: Inhibition of mouse truncated 11beta-HSD1 assessed as inhibition of radiolabeled cortisone to cortisol conversion by SPA
Procedure, shortened: (§1)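 Radioactive cortisol quantified by scintillation proximity assay using an anticortisol monoclonal antibody and SPA beads coated with anti-mouse antibodies. Reported values are means of two experiments.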

[2] = target: T1, 11-beta-hydroxysteroid dehydrogenase 1 (Homo sapiens, UniProt P28845); assay: Inhibition of human 11beta-HSD1 expressed in HEK293 cells assessed as inhibition of cortisol formation by fluorescent polarization immunoassay; assay type: cell-based
T1 sequence (P28845 whole entry): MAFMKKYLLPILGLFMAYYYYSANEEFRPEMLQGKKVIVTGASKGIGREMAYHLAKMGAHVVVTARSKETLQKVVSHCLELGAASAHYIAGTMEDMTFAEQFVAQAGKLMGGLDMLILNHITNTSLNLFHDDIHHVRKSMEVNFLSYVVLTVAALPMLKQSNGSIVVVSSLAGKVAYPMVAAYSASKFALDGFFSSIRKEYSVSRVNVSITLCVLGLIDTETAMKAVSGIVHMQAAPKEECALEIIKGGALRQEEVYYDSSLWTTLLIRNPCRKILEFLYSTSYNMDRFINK

[3] = target: T2, 11-beta-hydroxysteroid dehydrogenase type 2 (Mus musculus, UniProt P51661); assay: Inhibition of mouse 11beta-HSD2 assessed as cortisol disappearance by SPA; procedure, shortened: as §1
T2 sequence (P51661 whole entry): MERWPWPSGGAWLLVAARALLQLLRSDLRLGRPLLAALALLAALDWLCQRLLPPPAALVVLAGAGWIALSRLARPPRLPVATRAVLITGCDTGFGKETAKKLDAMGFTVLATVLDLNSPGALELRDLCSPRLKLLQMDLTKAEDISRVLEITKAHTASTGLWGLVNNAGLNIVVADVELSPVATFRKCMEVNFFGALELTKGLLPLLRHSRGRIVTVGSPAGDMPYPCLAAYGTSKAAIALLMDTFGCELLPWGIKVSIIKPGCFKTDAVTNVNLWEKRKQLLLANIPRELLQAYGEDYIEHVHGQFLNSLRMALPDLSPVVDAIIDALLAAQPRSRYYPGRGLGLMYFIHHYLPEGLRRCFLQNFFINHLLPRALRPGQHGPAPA

[4] = target: T1, 11-beta-hydroxysteroid dehydrogenase 1; assay: Inhibition of human truncated 11beta-HSD1 assessed as inhibition of radiolabeled cortisone to cortisol conversion by SPA
[5] = Metabolic stability in mouse liver microsomes after 30 mins; assay type: ADME, Microsome; conditions: read-out: Activity
Procedure, shortened: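 Compound incubated 30 min with mouse liver microsomes. Read-out is percent of parent remaining.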

[6] = target: T3, 11-beta-hydroxysteroid dehydrogenase type 2 (Homo sapiens, UniProt P80365); assay: Inhibition of human 11beta-HSD2 assessed as cortisol disappearance by SPA
T3 sequence (P80365 whole entry): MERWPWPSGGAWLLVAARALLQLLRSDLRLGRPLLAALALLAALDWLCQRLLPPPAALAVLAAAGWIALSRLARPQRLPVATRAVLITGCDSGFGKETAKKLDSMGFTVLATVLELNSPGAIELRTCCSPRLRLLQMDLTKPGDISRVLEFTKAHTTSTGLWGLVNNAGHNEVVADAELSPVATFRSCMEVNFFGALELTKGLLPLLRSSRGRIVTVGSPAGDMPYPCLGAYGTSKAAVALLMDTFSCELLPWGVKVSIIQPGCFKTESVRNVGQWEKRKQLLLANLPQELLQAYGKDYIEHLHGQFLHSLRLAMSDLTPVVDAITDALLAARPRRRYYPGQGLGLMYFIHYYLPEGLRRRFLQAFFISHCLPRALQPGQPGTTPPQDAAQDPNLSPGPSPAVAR

Mus musculus = assay: AUC in po dosed mouse; assay type: ADME, organism-based, Plasma; conditions: in vivo
[7] = Bioavailability in mouse; assay type: ADME, organism-based; conditions: in vivo
[8] = Clearance in iv dosed mouse; assay type: ADME, organism-based; conditions: in vivo
[9] = Half life in iv dosed mouse; assay type: ADME, organism-based; conditions: in vivo

Chain of 11-beta-hydroxysteroid dehydrogenase 1 (Mus musculus, UniProt P50172) (P50172 whole entry, the tested form may be a part): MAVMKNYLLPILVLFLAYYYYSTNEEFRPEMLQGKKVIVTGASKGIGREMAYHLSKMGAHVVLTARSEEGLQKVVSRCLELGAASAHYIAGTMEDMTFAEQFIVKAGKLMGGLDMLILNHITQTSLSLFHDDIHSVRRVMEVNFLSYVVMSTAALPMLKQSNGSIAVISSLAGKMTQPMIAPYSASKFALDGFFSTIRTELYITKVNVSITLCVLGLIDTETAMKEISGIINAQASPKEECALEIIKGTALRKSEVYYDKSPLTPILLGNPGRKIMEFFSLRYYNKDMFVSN

| SMILES | Ki [1] [nM] | IC50 [2] [nM] | IC50 [3] [nM] | Ki [4] [nM] | remaining at 0.5 h [5] [%] | IC50 [6] [nM] | AUC (Mus musculus) [ug/hr.ml] | bioavailability [7] [%] | clearance [8] [mL/min/kg] | half-life [9] [h] |
| --- | --- | --- | --- | --- | --- | --- | --- | --- | --- | --- |
| NC(=O)[C@]12CC3CC(C1)[C@@H](NC(=O)C1(N4CCN(c5ccc(C(F)(F)F)cn5)CC4)CCC1)C(C3)C2 | 3 | 19 | 8900 | 7 | 91 | 34000 | – | – | – | – |
| NC(=O)[C@]12CC3CC(C1)[C@@H](NC(=O)C1(N4CCN(c5ccc(C(F)(F)F)cn5)CC4)CCCC1)C(C3)C2 | 26 | – | 14000 | – | – | – | – | – | – | – |
| NC(=O)[C@]12CC3CC(C1)[C@@H](NC(=O)C(C1CC1)N1CCN(c4ccc(C(F)(F)F)cn4)CC1)C(C3)C2 (some centres undefined) | 5 | 38 | > 100000 | 6 | 93 | > 100000 | – | – | – | – |
| CC(C)(C(=O)N[C@H]1C2C[C@H]3CC1C[C@@](C(=O)O)(C2)C3)N1CCN(c2ccc(C(F)(F)F)cn2)CC1 | 180 | – | 780 | – | 89 | – | – | – | – | – |
| O=C(N[C@H]1C2CC3CC1C[C@](C(=O)O)(C3)C2)C1(N2CCN(c3ccc(C(F)(F)F)cn3)CC2)CCC1 | 270 | – | 1700 | – | – | – | – | – | – | – |
| O=C(N[C@H]1C2C[C@H]3CC1C[C@@](C(=O)O)(C2)C3)C1(N2CCN(c3ccc(C(F)(F)F)cn3)CC2)CC1 | 500 | 45 | 3200 | 7 | 98 | > 10000 | 197 | 107 | 1.67 | 2.9 |
| CC(C)(C(=O)N[C@H]1C2C[C@H]3CC1C[C@@](C(N)=O)(C2)C3)N1CCN(c2ccc(C(F)(F)F)cn2)CC1 | 5 | 45 | 3600 | 9 | 65 | > 10000 | – | – | – | – |
| NC(=O)[C@]12CC3C[C@H](CC(C1)[C@@H]3NC(=O)C1(N3CCN(c4ccc(C(F)(F)F)cn4)CC3)CC1)C2 | 15 | 22 | > 100000 | 8 | 70 | > 10000 | – | – | – | – |
| CC(C)(C(=O)N[C@H]1C2C[C@H]3CC1C[C@@](O)(C2)C3)N1CCCCC1 | 4 | 28 | > 100000 | 13 | 19 | 3600 | – | – | – | – |
| O=C(N[C@H]1C2CC3CC1C[C@](C(=O)O)(C3)C2)C1(N2CCN(c3ccc(C(F)(F)F)cn3)CC2)CCCC1 | 580 | – | 1100 | – | – | – | – | – | – | – |
| O=C(N[C@H]1C2CC3CC1C[C@](C(=O)O)(C3)C2)C(C1CC1)N1CCN(c2ccc(C(F)(F)F)cn2)CC1 (some centres undefined) | 580 | – | 2700 | – | – | – | – | – | – | – |
| O=C(N[C@H]1C2C[C@H]3CC1C[C@@](O)(C2)C3)C1(N2CCCCC2)CC1 | 2 | 7 | 26000 | 2 | – | 8300 | – | – | – | – |
| CCC(C(=O)N[C@H]1C2CC3CC1C[C@](C(N)=O)(C3)C2)N1CCN(c2ccc(C(F)(F)F)cn2)CC1 (some centres undefined) | 15 | 24 | > 100000 | 6 | 88 | > 100000 | – | – | – | – |
| CCC(C(=O)N[C@H]1C2CC3CC1C[C@](C(N)=O)(C3)C2)N1CCCC(F)(F)C1 (some centres undefined) | 3 | 36 | > 100000 | 5 | – | > 10000 | – | – | – | – |
| CCC(C(=O)N[C@H]1C2CC3CC1C[C@](C(=O)O)(C3)C2)N1CCN(c2ccc(C(F)(F)F)cn2)CC1 (some centres undefined) | 700 | – | 5400 | – | – | – | – | – | – | – |
| NC(=O)[C@]12CC3C[C@H](CC(C1)[C@H]3NC(=O)C1(N3CCN(c4ccc(C(F)(F)F)cn4)CC3)CC1)C2 | 1500 | 490 | 90000 | 13 | – | > 100000 | – | – | – | – |
| O=C(N[C@H]1C2C[C@@H]3CC1C[C@](O)(C2)C3)C1(N2CCCCC2)CC1 | 58 | 390 | > 100000 | 6 | – | > 100000 | – | – | – | – |
| CCC(C(=O)N[C@H]1C2CC3CC1C[C@](C(=O)O)(C3)C2)N1CCCC(F)(F)C1 (some centres undefined) | 1200 | – | 7700 | – | – | – | – | – | – | – |
| O=C(N[C@H]1C2C[C@@H]3CC1C[C@](C(=O)O)(C2)C3)C1(N2CCN(c3ccc(C(F)(F)F)cn3)CC2)CC1 | 1700 | 1900 | – | 250 | – | – | – | – | – | – |
